Data set [1] can be described thus: folding enthalpy; higher = less favourable; fluorescence melt of hairpins on a sequencing array, two-state fit. The settings on record: sodium 0.088 M. In a few lines:
(§1)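 Hairpins were imaged by Cy3 fluorescence on a sequenced MiSeq flow cell with annealed Cy3 and quencher oligos, in 50 mM Na-HEPES pH 8.0, 25 mM NaCl, in 2.5 °C steps up to 60 °C. Bootstrapped two-state fits of normalised signals gave melting temperature and folding enthalpy. Four replicates were combined by inverse variance, and fitted temperatures were raised by 9.35 °C to match UV melts.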

The nature of data set [2]: melting temperature; fluorescence melt of hairpins on a sequencing array, two-state fit, raised by 9.35 °C to match UV melts. The note with it: sodium 0.088 M. Summed up: as §1

On to GCGAGGCGAAAGCATAGC ((.(.((....)).).)), for which the folding enthalpy in data set [1] was -21.2 kcal/mol. Also, in data set [2], the Tm is 55.6 °C.
The like results for GCGAGGCGAAAGCCCAGC ((..(((....)))..)) were, in that order, -10.4 kcal/mol and 63.4 °C.
The like results for GCGAGGCGAAAGCCGGGC ((..(((....)))..)) were, in that order, -20.8 kcal/mol and 65.7 °C.
For GCGAGGGGAAACCCTTGC ((.((((....)))).)), in that order: -35.8 kcal/mol and 55.6 °C.
For the sequence GCGAGTATCGC ((((...)))), in data set [1], the folding enthalpy is -18.7 kcal/mol. For the same sequence, the Tm in data set [2] came out at 58.4 °C.
For GCGAGTATTCGC ((((....)))), in that order: -26.6 kcal/mol and 57.2 °C.
The like results for GCGAGTCTTCGC ((((....)))) were, in that order, -26.2 kcal/mol and 57.2 °C.
Turning to GCGAGTGCTCGC ((((....)))), in data set [1], the folding enthalpy was -26.2 kcal/mol. Further, in data set [2], the Tm was found to be 52 °C.
For GCGAGTTTTCGC ((((....)))), in that order: -16.5 kcal/mol and 53.3 °C.
The like results for GCGATAAATCGC ((((....)))) were, in that order, -19.3 kcal/mol and 49.8 °C.
For GCGATAACGAAAGTTCGC (((..(((....)))))), in that order: -28.2 kcal/mol and 51.1 °C.
On to GCGATACCGAAAGGTCGC (((..(((....)))))), for which, in data set [1], the folding enthalpy was -29.3 kcal/mol. Moreover, in data set [2], the Tm was 54.3 °C.
The like results for GCGATACGAAAGTAACGC (((.(((....))).))) were, in that order, -41.5 kcal/mol and 57.9 °C.
The like results for GCGATAGGAAACTATCAC (.(((((....))))).) were, in that order, -18.4 kcal/mol and 35.9 °C.
As for GCGATAGGAAACTGTCGC ((((.((....)).)))), the folding enthalpy in data set [1] is -50.7 kcal/mol. The Tm in data set [2] was found to be 54.5 °C.
The like results for GCGATATCGAAAGATCGC (((..(((....)))))) were, in that order, -30.7 kcal/mol and 50.1 °C.
For GCGATATTCGC ((((...)))), in that order: -17.2 kcal/mol and 51.9 °C.
For GCGATCCTTCGC ((((....)))), in data set [1], the folding enthalpy is -24.6 kcal/mol. Also, the Tm in data set [2] amounted to 53.7 °C.
For GCGATCGAAAGATGCGC ((((((....))).))), in that order: -27.8 kcal/mol and 53.6 °C.
As to GCGATCTATCGC ((((....)))), in data set [1], the folding enthalpy was -31 kcal/mol. In data set [2], the Tm was determined as 55.5 °C.
For GCGATCTTTCGC ((((....)))), in that order: -27.5 kcal/mol and 51.4 °C.
The like results for GCGATGAAAATCGC (((((....))))) were, in that order, -31.7 kcal/mol and 61.6 °C.
Consider GCGATGAATCGC ((((....)))), for which the folding enthalpy in data set [1] is -26.2 kcal/mol. Moreover, in data set [2], the Tm was 52.4 °C.
For GCGATGCGAAAGCAAGGC ((..(((....)))..)), in that order: -17.2 kcal/mol and 42.3 °C.
The like results for GCGATGCGAAAGCACTGC ((..(((....)))..)) were, in that order, -19.1 kcal/mol and 45.2 °C.
For GCGATGCGAAAGCATAGC ((.((((....)))).)), in that order: -31.1 kcal/mol and 66.7 °C.
Turning to GCGATGCTTCGC ((((....)))), the folding enthalpy in data set [1] is -20.2 kcal/mol. In data set [2], the Tm was found to be 62.3 °C.
Consider GCGATGGATCGC ((((....)))), for which, in data set [1], the folding enthalpy is -22.8 kcal/mol. Further, in data set [2], the Tm amounted to 52.8 °C.
The like results for GCGATGGCGAAAGCCCGC (((..(((....)))))) were, in that order, -18.4 kcal/mol and 56.5 °C.
For GCGATGGGAAACCACCGC (((.(((....))).))), the folding enthalpy in data set [1] is -48.5 kcal/mol. In addition, the Tm in data set [2] is 51.1 °C.
The like results for GCGATGGGAAACCATTGC ((.((((....)))).)) were, in that order, -49.3 kcal/mol and 52.5 °C.
The like results for GCGATGGGAAACCGTTGC ((.(.((....)).).)) were, in that order, -28.8 kcal/mol and 42.7 °C.
The like results for GCGATTATCGC ((((...)))) were, in that order, -20.9 kcal/mol and 49 °C.
GCGATTATTCGC ((((....)))): the folding enthalpy in data set [1] is -25.1 kcal/mol. Also, in data set [2], the Tm came out at 52.4 °C.
The like results for GCGATTCCGAAAGGACGC (((..(((....)))))) were, in that order, -26.3 kcal/mol and 46 °C.
Turning to GCGATTGGAAACAATTGC ((.((((....)))).)), the folding enthalpy in data set [1] was -35.4 kcal/mol. Moreover, in data set [2], the Tm came out at 49.7 °C.
On to GCGATTGGTCGC ((((....)))), for which the folding enthalpy in data set [1] was -23.4 kcal/mol. In addition, in data set [2], the Tm came to 52.1 °C.

(Values after the array DNA melting data of Ke et al. (doi:10.1101/2024.01.08.574731).)
